The text below walks through data of ChEMBL document CHEMBL1212859, “Novel aminopeptidase N (APN/CD13) inhibitors derived from 3-phenylalanyl-N'-substituted-2,6-piperidinedione” (Bioorg Med Chem, 2010).

pIC50: −log10 of the molar value.

The target of experiment [1] is 72 kDa type IV collagenase (Homo sapiens, UniProt P08253). Nature of the experiment: Inhibition of MMP2 after 30 mins. The procedure, abridged: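 Gelatinase A (MMP-2), synthesized substrate and inhibitor were dissolved together in 50 mmol/L sodium borate, pH 8.5, and incubated for 30 min at 37 °C. TNBS was used in the assay.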
Sequence of 72 kDa type IV collagenase (P08253 whole entry): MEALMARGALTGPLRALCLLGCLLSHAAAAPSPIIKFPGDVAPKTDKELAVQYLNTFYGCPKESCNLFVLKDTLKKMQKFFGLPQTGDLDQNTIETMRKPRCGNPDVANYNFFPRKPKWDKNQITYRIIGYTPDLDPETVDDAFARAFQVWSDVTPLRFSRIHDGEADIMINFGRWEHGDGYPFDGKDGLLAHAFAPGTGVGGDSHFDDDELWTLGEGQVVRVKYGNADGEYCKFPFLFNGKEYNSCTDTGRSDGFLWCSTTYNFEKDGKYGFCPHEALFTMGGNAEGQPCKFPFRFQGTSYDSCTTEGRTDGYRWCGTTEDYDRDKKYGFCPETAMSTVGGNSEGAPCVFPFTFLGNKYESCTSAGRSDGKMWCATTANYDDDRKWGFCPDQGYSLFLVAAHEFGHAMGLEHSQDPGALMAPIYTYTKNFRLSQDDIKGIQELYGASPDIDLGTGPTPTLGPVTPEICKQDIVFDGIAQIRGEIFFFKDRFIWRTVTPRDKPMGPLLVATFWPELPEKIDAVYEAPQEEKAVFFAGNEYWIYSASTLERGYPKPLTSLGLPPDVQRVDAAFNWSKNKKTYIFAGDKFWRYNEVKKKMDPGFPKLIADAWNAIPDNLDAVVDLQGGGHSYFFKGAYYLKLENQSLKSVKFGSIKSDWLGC
Another experiment addresses T1, Aminopeptidase N (Sus scrofa, UniProt P15145).
T1 sequence (P15145 whole entry): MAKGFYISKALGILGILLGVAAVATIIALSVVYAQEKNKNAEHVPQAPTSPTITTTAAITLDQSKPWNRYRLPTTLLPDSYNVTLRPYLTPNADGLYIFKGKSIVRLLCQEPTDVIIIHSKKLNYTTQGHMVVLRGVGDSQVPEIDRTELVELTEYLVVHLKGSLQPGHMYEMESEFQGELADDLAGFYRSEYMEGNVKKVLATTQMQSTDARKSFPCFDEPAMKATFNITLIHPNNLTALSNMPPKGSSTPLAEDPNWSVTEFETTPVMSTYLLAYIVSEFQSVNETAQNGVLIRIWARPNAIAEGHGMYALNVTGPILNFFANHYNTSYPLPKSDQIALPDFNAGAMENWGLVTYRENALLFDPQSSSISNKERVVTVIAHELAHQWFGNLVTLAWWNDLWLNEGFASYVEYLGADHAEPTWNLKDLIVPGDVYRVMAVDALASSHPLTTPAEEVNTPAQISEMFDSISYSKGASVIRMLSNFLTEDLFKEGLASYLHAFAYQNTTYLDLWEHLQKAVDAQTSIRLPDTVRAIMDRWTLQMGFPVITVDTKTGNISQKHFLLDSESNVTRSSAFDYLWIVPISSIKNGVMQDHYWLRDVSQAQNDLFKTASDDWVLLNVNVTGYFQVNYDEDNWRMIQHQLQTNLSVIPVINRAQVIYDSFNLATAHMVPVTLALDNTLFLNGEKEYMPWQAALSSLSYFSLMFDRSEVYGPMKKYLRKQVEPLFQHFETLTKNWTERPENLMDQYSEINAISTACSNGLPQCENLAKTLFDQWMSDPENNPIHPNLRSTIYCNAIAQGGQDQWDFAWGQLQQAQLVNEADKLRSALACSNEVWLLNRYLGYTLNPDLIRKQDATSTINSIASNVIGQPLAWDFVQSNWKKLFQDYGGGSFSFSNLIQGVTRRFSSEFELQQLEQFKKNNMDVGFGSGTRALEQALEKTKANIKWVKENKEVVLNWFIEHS
Nature of the experiment: Inhibition of pig kidney microsome aminopeptidase N after 30 mins by UV-vis spectrophotometric analysis. The procedure, abridged: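 Enzyme was porcine kidney microsomal aminopeptidase at 4 mg/ml final, with L-Leu-p-nitroanilide as substrate. Inhibitor solutions were made in assay buffer adjusted to pH 7.5. Inhibitors were preincubated with enzyme for 30 min at room temperature.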

For a further experiment, the system named is MDA-MB-231. Description: Cytotoxicity against human MDA-MB-231 cells after 72 hrs by MTT assay. Format: functional, cell-based. The settings on record: MDA-MB-231, 72 h. Summed up:
(§1)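 Cells grown in RPMI1640 with 10% FBS at 37 °C under humidified 5% CO2. HL-60 cells have high APN expression and MDA-MB-231 cells have low expression. Plated at 10,000 cells/well and allowed 4 h in complete medium. Exposed for 72 h to five concentrations from 2000 down to […]. Proliferation read by MTT. Mean of three independent experiments.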

In a further experiment the test system is HL-60. Description: Cytotoxicity against human HL60 cells expressing aminopeptidase N after 72 hrs by MTT assay. It is filed as functional, cell-based. The note with it: HL-60, 72 h. Summed up:
as §1

For `C[C@H](NC(=O)CN1C(=O)CC[C@H](NC(=O)[C@@H](N)Cc2ccccc2)C1=O)C(=O)OCc1ccccc1`, the pIC50 in experiment [1] is 3.89; on Aminopeptidase N, 4.04.

`CC(C)[C@H](NC(=O)CN1C(=O)CC[C@H](NC(=O)[C@@H](N)Cc2ccccc2)C1=O)C(=O)OCc1ccccc1`: the figures for the negative logarithm of the IC50 (pIC50) (in experiment [1]; against Aminopeptidase N) were 4.73 and 4.52, respectively.

With `CC(C)C[C@H](NC(=O)CN1C(=O)CC[C@H](NC(=O)[C@@H](N)Cc2ccccc2)C1=O)C(=O)OCc1ccccc1`, the negative-log IC50 (pIC50) is 3.92 in experiment [1] and 4.52 against Aminopeptidase N.

On to `N[C@@H](Cc1ccccc1)C(=O)N[C@H]1CCC(=O)N(CC(=O)N[C@@H](Cc2ccccc2)C(=O)OCc2ccccc2)C1=O`, for which the negative-log IC50 (pIC50) in experiment [1] was 4.92; against Aminopeptidase N it was 5.19; with MDA-MB-231, 1.99; with HL-60, 2.60.

As for `N[C@@H](Cc1ccccc1)C(=O)N[C@H]1CCC(=O)N(CC(=O)N[C@@H](CCC(=O)OCc2ccccc2)C(=O)OCc2ccccc2)C1=O`, the pIC50 was 3.57 in experiment [1] and 4.04 against Aminopeptidase N.

As for `N[C@@H](Cc1ccccc1)C(=O)N[C@H]1CCC(=O)N(CC(=O)NCC(=O)O)C1=O`, the negative logarithm of the IC50 (pIC50) is 3.97 in experiment [1] and 4.41 on Aminopeptidase N.

`C[C@H](NC(=O)CN1C(=O)CC[C@H](NC(=O)[C@@H](N)Cc2ccccc2)C1=O)C(=O)O`: the pIC50 in experiment [1] was 3.81; against Aminopeptidase N, 3.96.

As for `CC(C)[C@H](NC(=O)CN1C(=O)CC[C@H](NC(=O)[C@@H](N)Cc2ccccc2)C1=O)C(=O)O`, the pIC50 in experiment [1] is under 3.00; on Aminopeptidase N, 4.88.

Turning to `CC(C)C[C@H](NC(=O)CN1C(=O)CC[C@H](NC(=O)[C@@H](N)Cc2ccccc2)C1=O)C(=O)O`, the pIC50 in experiment [1] was under 3.00; against Aminopeptidase N it was 5.07; with MDA-MB-231 it was 1.84; in the experiment on HL-60, 2.28.

For the molecule `N[C@@H](Cc1ccccc1)C(=O)N[C@H]1CCC(=O)N(CC(=O)N[C@@H](Cc2ccccc2)C(=O)O)C1=O`, the negative logarithm of the IC50 (pIC50) is 3.50 in experiment [1] and 4.18 at Aminopeptidase N.

As to `N[C@@H](Cc1ccccc1)C(=O)N[C@H]1CCC(=O)N(CC(=O)Nc2ccc(F)cc2)C1=O`, the negative-log IC50 (pIC50) is 3.91 in experiment [1] and 3.60 on Aminopeptidase N.

Take `COc1ccc(NC(=O)CN2C(=O)CC[C@H](NC(=O)[C@@H](N)Cc3ccccc3)C2=O)cc1`: the pIC50 is under 3.00 in experiment [1] and 3.75 against Aminopeptidase N.

Turning to `Cc1ccc(NC(=O)CN2C(=O)CC[C@H](NC(=O)[C@@H](N)Cc3ccccc3)C2=O)c(C)c1`, the pIC50 was 5.08 in experiment [1], 5.30 at Aminopeptidase N, 2.07 with MDA-MB-231 and 2.71 in the experiment with HL-60.

Consider `N[C@@H](Cc1ccccc1)C(=O)N[C@H]1CCC(=O)N(CC(=O)Nc2cccc(Cl)c2)C1=O`, for which the negative-log IC50 (pIC50) was 4.22 in experiment [1], 5.16 against Aminopeptidase N, 2.02 with MDA-MB-231 and 2.65 with HL-60.

Consider `N[C@@H](Cc1ccccc1)C(=O)N[C@H]1CCC(=O)N(CC(=O)Nc2ccccc2F)C1=O`, for which the figures for the negative logarithm of the IC50 (pIC50) (in experiment [1]; on Aminopeptidase N) were 4.20 and 3.61, respectively.

As for `N[C@@H](Cc1ccccc1)C(=O)N[C@H]1CCC(=O)N(CC(=O)Nc2ccc(Br)cc2)C1=O`, the negative-log IC50 (pIC50) was 4.15 in experiment [1] and 4.13 at Aminopeptidase N.

In the case of `N[C@@H](Cc1ccccc1)C(=O)N[C@H]1CCC(=O)N(CC(=O)Nc2ccc(F)c(Cl)c2)C1=O`, the negative logarithm of the IC50 (pIC50) in experiment [1] was 3.88; against Aminopeptidase N, 3.77.

For the molecule `N[C@@H](Cc1ccccc1)C(=O)N[C@H]1CCC(=O)N(CC(=O)Nc2ccc(F)c(F)c2)C1=O`, the negative logarithm of the IC50 (pIC50) was 4.33 in experiment [1] and 4.27 at Aminopeptidase N.

Consider `N[C@@H](Cc1ccccc1)C(=O)N[C@H]1CCC(=O)N(CC(=O)NCC(=O)OCc2ccccc2)C1=O`, for which the negative-log IC50 (pIC50) was 3.34 in experiment [1] and 4.87 against Aminopeptidase N.

As for `NC(Cc1ccccc1)C(=O)N[C@H]1CCC(=O)N(CC(=O)NCCC(=O)OCc2ccccc2)C1=O` (single isomer, unassigned), the negative logarithm of the IC50 (pIC50) was 3.90 in experiment [1] and 4.30 against Aminopeptidase N.

For the molecule `NC(Cc1ccccc1)C(=O)N[C@H]1CCC(=O)N(CC(=O)NCCC(=O)O)C1=O` (single isomer, unassigned), the pIC50 is 4.64 in experiment [1] and 4.89 on Aminopeptidase N.

As for `NC(Cc1ccccc1)C(=O)N[C@H]1CCC(=O)N(CC(=O)N[C@@H](CCC(=O)O)C(=O)O)C1=O` (single isomer, unassigned), the pIC50 in experiment [1] is under 3.00; against Aminopeptidase N it was 4.90.

Regarding `NC(Cc1ccccc1)C(=O)N[C@H]1CCC(=O)N(CC(=O)NCC(=O)NO)C1=O` (single isomer, unassigned), the negative-log IC50 (pIC50) in experiment [1] was 3.85; on Aminopeptidase N, 3.52.

Turning to `CC(C)C[C@H](NC(=O)[C@@H](O)[C@H](N)Cc1ccccc1)C(=O)O` [UBENIMEX], the figures for the pIC50 (in experiment [1]; with MDA-MB-231; in the experiment on HL-60) were 3.80, 2.07 and 2.95, respectively.

The pIC50 is −log10 of the IC50, conventionally taken in molar units. High values mean a small IC50, low ones a large IC50.
